The nature of assay [1]: Displacement of 2-[125I]iodomelatonin from human MT1 receptor expressed in […] NIH3T3 cells after 90 mins. In kind it is cell-based. The essentials:
(§1)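 Competition binding on membranes from NIH3T3 cells expressing the cloned human receptor (5−10 μg protein per tube). Incubation with 100 pM 2-[¹²⁵I]iodomelatonin for 90 min at 37 °C in 50 mM Tris-HCl, pH 7.4. Melatonin was tested at 10⁻¹⁰−10⁻⁶ M; nonspecific binding was defined with 10 μM melatonin. IC₅₀ came from nonlinear fitting and was converted to pKi by Cheng−Prusoff; values are means of ≥3 independent duplicate determinations.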

Assay [2] is described as follows: Antagonist activity at human MT1 receptor expressed in […] NIH3T3 cells after 30 mins by [35S]GTPgammaS binding assay relative to melatonin. In kind it is functional.
Assay [3] can be described thus: Displacement of 2-[125I]iodomelatonin from human MT2 receptor expressed in […] NIH3T3 cells after 90 mins. In kind it is cell-based. The essentials:
as §1

Assay [4] in a line: Antagonist activity at human MT2 receptor expressed in […] NIH3T3 cells after 30 mins by [35S]GTPgammaS binding assay relative to melatonin. It is filed as functional.
The nature of assay [5]: Partial agonist activity at human MT2 receptor expressed in […] NIH3T3 cells after 30 mins by [35S]GTPgammaS binding assay relative to melatonin. In kind it is functional. (GTPγS resists hydrolysis and so accumulates on activated G proteins.)
Assay [6] can be described thus: Partial agonist activity at human MT1 receptor expressed in […] NIH3T3 cells after 30 mins by [35S]GTPgammaS binding assay relative to melatonin. It is filed as functional.

A word on the pKi: it is the Ki on a negative log10 scale, so that one unit is a factor of ten. High values mean a low Ki, low ones a high Ki.

With `CCC(=O)N[C@@H]1Cc2ccccc2[C@@H](c2ccccc2)C1`, the pKi is reported as 5.67 in assay [1] and 6.1 in assay [3]. Besides, the Intrinsic activity is reported as -0.23 in assay [2] and -0.14 in assay [4].
Take `CCC(=O)N[C@@H]1Cc2ccccc2[C@H](c2ccccc2)C1`: the pKi is 7.02 in assay [1] and 9.26 in assay [3]. Further, the Intrinsic activity in assay [2] is 0.15; in assay [5], 0.45.
For the compound `CCC(=O)N[C@H]1Cc2ccccc2[C@H](c2ccccc2)C1`, the negative-log Ki (pKi) is on record as 6.89 in assay [1] and 8.02 in assay [3]. The results for the Intrinsic activity in assay [6] and in assay [5] were 0.33 and 0.48, respectively.
With `CCC(=O)N[C@H]1Cc2ccccc2[C@@H](c2ccccc2)C1`, the pKi in assay [1] was 6.59; in assay [3] it was 7.01. For the same compound, the Intrinsic activity was 0.06 in assay [2] and 0.11 in assay [4].
Regarding `CCC(=O)N[C@@H]1Cc2c(OC)cccc2[C@H](c2ccccc2)C1` (racemic), the negative-log Ki (pKi) came out at 7.83 in assay [1] and 10.22 in assay [3]. Also, the Intrinsic activity in assay [2] was 0.2; in assay [5] it was 0.44.
In the case of `CCC(=O)N[C@H]1Cc2c(OC)cccc2[C@H](c2ccccc2)C1` (racemic), the pKi came out at 7.04 in assay [1] and 9.71 in assay [3]. In addition, the Intrinsic activity in assay [2] came out at 0.02; in assay [4], 0.21.
On to `CCC(=O)N[C@@H]1Cc2c(Br)cccc2[C@H](c2ccccc2)C1` (racemic), for which the negative-log Ki (pKi) worked out at 7.99 in assay [1] and 10.85 in assay [3]. Further, the Intrinsic activity in assay [6] stood at 0.49; in assay [5], 0.65.
Regarding `CCC(=O)N[C@@H]1Cc2ccccc2[C@H](c2ccccc2)C1` (racemic), the pKi in assay [1] amounted to 7.12; in assay [3], 9.16. Further, the Intrinsic activity amounted to 0.23 in assay [2] and 0.46 in assay [5].
In the case of `CCC(=O)N[C@H]1Cc2ccccc2[C@H](c2ccccc2)C1` (racemic), the pKi turned out to be 6.65 in assay [1] and 8.06 in assay [3]. Also, the Intrinsic activity in assay [6] came out at 0.41; in assay [5], 0.4.
For the compound `CCC(=O)NC1=Cc2ccccc2C(c2ccccc2)C1` (racemic), the pKi is recorded as 7.3 in assay [1] and 7.43 in assay [3]. Besides, the Intrinsic activity amounted to 0.14 in assay [2] and 0.59 in assay [5].
For the compound `CCC(=O)NC1=Cc2c(OC)cccc2C(c2ccccc2)C1` (racemic), the pKi in assay [1] is given as 6.74; in assay [3], 7.11. Besides, the results for the Intrinsic activity in assay [6] and in assay [5] were 0.32 and 0.49, respectively.
For `CCC(=O)NCC1=Cc2ccccc2C(c2ccccc2)C1` (racemic), the results for the pKi in assay [1] and in assay [3] were 7.69 and 8.46, respectively. Besides, the Intrinsic activity in assay [2] was 0.01; in assay [4], 0.02.

The record behind these values is ChEMBL document CHEMBL1944504, “Toward the definition of stereochemical requirements for MT2-selective antagonists and partial agonists by studying 4-phenyl-2-propionamidotetralin derivatives” (J Med Chem, 2011).
